Source: PubChem BioAssay
The list is not random: actives were taken first. Their share in the collection is about 4.6%.
CHO parental Ca: signal in parental CHO cells, OX1R antagonist counter-screen; parental CHO-K1, ATP-induced calcium, Fluo-8 fluorescence; inhibition, % at 5.6 µM; 330,000 compounds, 0.63% hits;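 active = inhibition above that plate's mean sample inhibition plus 3 SD, cut at about 26% in these data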;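 note: 0% = ATP-challenged DMSO wells and 100% = DMSO wells without ATP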
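Assay system: untransfected parental CHO cell line. Also added: ATP agonist challenge. Dosing: one dose, 5.6 µM nominal. Measured by: Fluo-8 fluorescence. Read-out: % inhibition. Benchmarks: ATP wells versus no-ATP DMSO wells. Repeats: no replicates.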
TAAR1 ag: agonists of human TAAR1; activation, % at 3 µM; CHO RD-HGA16 TAAR1, Fluo-8 calcium fluorescence; vehicle wells 0%, saturating PEA agonist 100%; Q96RJ0; AID 624467; 360,000 compounds, 0.99% hits;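 active = activation above the mean activation of all test compounds in the run plus 3 SD, cut at about 38% in these data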
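Test system: RD-HGA16 (CHO) cells co-expressing Gα16 and hTAAR1 | Doses: Single dose, 3 µM | Schedule: 17-24 h seeding, 75 min 37 °C dye, 30 min RT | Evaluation: % activation from peak over basal fluorescence ratio, DMSO-to-PEA scaled | Technique: Kinetic Fluo-8 calcium fluorescence | Benchmarks: Low control DMSO, high control PEA (EC100)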
OX1R antag-1: OX1R (human) antagonism; inhibition, % at 6.6 µM; AID 485270; OX1R-expressing cells, FRET antagonist read-out; 330,000 compounds, 1.8% hits; O43613; in the data active = inhibition mostly above about 38%, no sharp cut-off; inactive = mostly below about 40%;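 note: 0% = agonist challenge alone and 100% = reference antagonist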
GPR7 antagonist: blocks human GPR7 receptor signaling; P48145; 290,000 compounds, 1.1% hits; GPR7-expressing cells, fluorescence antagonist assay; inhibition, % at 4.4 µM; AID 1861; in the data active = inhibition above about 16%, passing the limit was not always enough;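 note: cells stimulated with the agonist NPW; 0% = agonist with vehicle and 100% = vehicle without agonist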
Target sequence (P48145 whole entry, looked up): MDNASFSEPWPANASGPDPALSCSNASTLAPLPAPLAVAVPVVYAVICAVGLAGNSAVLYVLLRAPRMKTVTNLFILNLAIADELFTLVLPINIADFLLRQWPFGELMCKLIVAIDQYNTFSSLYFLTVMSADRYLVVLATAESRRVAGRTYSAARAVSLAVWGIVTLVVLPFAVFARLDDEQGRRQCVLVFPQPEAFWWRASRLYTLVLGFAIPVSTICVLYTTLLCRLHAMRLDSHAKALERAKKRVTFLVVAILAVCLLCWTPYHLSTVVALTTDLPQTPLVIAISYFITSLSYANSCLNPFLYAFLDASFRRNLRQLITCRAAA
OX1R antag-2: antagonists of human orexin 1 receptor. O43613. AID 434989. inhibition, % at 5 µM. 330,000 compounds, 0.43% hits. CHO/OX1R cells, Fluo-8 calcium fluorescence, orexin A;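 active = inhibition above its plate's threshold, mean inhibition of all tested compounds on the plate plus 3 SD, cut at about 37% in these data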;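 note: 0% = orexin A challenge wells and 100% = SB-334867-A antagonist wells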
TAAR1 antag: human TAAR1 antagonism | Q96RJ0 | CHO RD-HGA16 TAAR1, Fluo-8 calcium fluorescence, antagonist | inhibition, % at 3 µM | 360,000 compounds, 1.5% hits;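 active = inhibition above a per-plate cutoff, the mean inhibition of test compounds on that plate plus 3 SD, cut at about 49% in these data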;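 note: 0% = DMSO plus EC80 beta-PEA response and 100% = DMSO alone without agonist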
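Test system: hTAAR1-expressing CHO RD-HGA16 cells, Gα16-coupled; Probe or stimulus: EC80 β-phenethylamine stimulus; Compound dosing: single nominal final test compound concentration of 3 µM; Timing: 140 s kinetic read after compound, 140 s after agonist; Signal: Fluo-8 calcium-sensitive fluorescence; Measure: % inhibition of agonist calcium response; Controls: DMSO and EC80 PEA controls.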
Starred values were filed as active, the others as inactive; x = no result shown.

SMILES | CHO parental Ca | TAAR1 ag | OX1R antag-1 | GPR7 antagonist | OX1R antag-2 | TAAR1 antag
Cc1ccc(NC(=O)CN(C2=NC3CS(=O)(=O)CC3S2)c2ccccc2)cc1 (stereo not given) | x | 1 | x | x | x | -14
COc1ccc2cc(-c3cc(C(=O)OCC(=O)Nc4c(C)n(C)n(-c5ccccc5)c4=O)c4ccccc4n3)ccc2c1 | x | 13 | x | -4 | x | 66*
CCN(CC(=O)Nc1ccc(Br)cc1)C(=O)Cc1cccc(F)c1 | -20 | 3 | 49* | -3 | -9 | 5
COc1ccccc1N1CCN(C(=O)c2cn(Cc3ccccc3)nc2-c2cccnc2)CC1 | -32 | 47* | -3 | x | -31 | 19
COc1ccc2c(c1)CCc1c(C(=O)NCCc3ccc(OC)c(OC)c3)noc1-2 | -22 | 12 | 26 | -15 | -21 | 49*
COC(=O)[C@]12C[C@H](CC(=O)N3CCCC3)C(=O)N(Cc3ccc4c(c3)OCO4)C1=C[C@H](C(C)(C)C)O[C@@H]2C | x | 3 | x | x | x | -32
CNC[C@H]1OCc2cnnn2CCCC(=O)N([C@@H](C)CO)C[C@@H]1C | x | 1 | x | x | x | -11
OC1c2c(F)cccc2N=C2CCCCCN21 (stereo not given) | x | 0 | x | x | x | -16
N=c1c(C(=O)NCc2ccccc2)cc2c(=O)n3ccccc3nc2n1CCCN1CCOCC1 | 0 | 5 | 45* | x | -12 | -2
CC(C)(C)OC(=O)C[C@@H]1C/C=C\C[C@@H](CC(=O)N(CCO)Cc2ccccc2)C(=O)N[C@@H](c2ccccc2)COC1=O | -17 | 15 | 12 | x | -41 | 49*
COC(=O)C1=C(C)N(Cc2ccccc2C(F)(F)F)C(=NCc2cccc(C(F)(F)F)c2)NC1c1cccc(Cl)c1 (stereo not given) | x | 4 | x | x | x | -42
N#CC(C#N)=C1C=CC=CN1/C(=C\c1ccco1)C(=O)c1ccc(Cl)cc1 | 90* | 8 | 88* | 10 | 62* | 27
CCCCc1c(-c2ccccc2OC)ncn1Cc1ccc([N+](=O)[O-])cc1 | x | 0 | x | x | x | 9
CC(C)CC1NC(=O)c2cccnc2-n2c1nc1ccccc1c2=O (stereo not given) | x | 3 | x | x | x | -11
Cc1nn(CC(=O)Nc2ccccc2)c(=O)c2ccccc12 | -5 | 9 | 18 | -9 | -15 | -13
N#CC1=C(SCC(=O)Nc2cccc3cccnc23)NC(=O)C(C#N)C12CCCCC2 (stereo not given) | -9 | 12 | 39* | 4 | -1 | 30
O=c1[nH][nH]c(C(F)(F)F)c1C=NCc1cccc(Cl)c1 | -11 | 43* | 13 | -8 | -13 | 11
COc1cccc(C=C(C(C)=O)C(=O)c2ccccc2)c1 | x | -1 | x | x | x | -8
Cc1cc(C(=O)CSc2nc3ccccc3o2)c(C)n1C1CC1 | 6 | -1 | 33 | 9 | 41* | 26
CN(C)c1ccc(C(C(=O)NCC2CCCO2)N(C(=O)c2snc(C(N)=O)c2N)c2ccccc2)cc1 (stereo not given) | 6 | 22 | 9 | -7 | -4 | 52*
O=C(C[n+]1ccccc1)N/N=C/c1cc(Br)cc(Br)c1O | 4 | x | 29* | 1 | -4 | x
N#Cc1nc(-c2cccc(Cl)c2)oc1NCc1cccnc1 | -14 | 7 | 10 | 10 | -13 | -4
COc1cccc(CNC(=O)CCn2c(=O)c3cccn3c3cccnc32)c1 | -11 | 1 | 9 | -10 | -9 | -7
COc1ccc(OC[C@@H](O)CNC(=O)c2cccc3c2C(=O)c2ccc(Cl)cc2S3(=O)=O)cc1 | -35 | 25 | 42* | x | -22 | 35
Cc1ccc2nc(/C(C#N)=C\c3ccc([N+](=O)[O-])o3)[nH]c2c1 | 27 | 26 | -6 | 0 | 34 | 9
O=C(Nc1cccc(Cl)c1)Nc1csc([N+](=O)[O-])c1 | 62* | 5 | 50* | 14 | 17 | 28
Cc1cc(C)cc(OCC(=O)OCC(=O)c2ccc3c(c2)NC(=O)CO3)c1 | 38* | 19 | 24 | -9 | 7 | 17
O=C(CCc1cnccn1)NC1CCCc2c1cnn2-c1ccc(F)cc1F (stereo not given) | -13 | -2 | 13 | 1 | -7 | 3
Cc1cc(C)c(NC(=O)C2CCCO2)c(C)c1NC(=O)C1CCCO1 (stereo not given) | -8 | 3 | 19 | -6 | -13 | -7
